Key:
HEL [1] = experiment: Induction of apoptosis in human HEL cells assessed as early apoptotic cells at 1 uM after 72 hrs by FITC-annexin V/propidium iodide-double staining based flow cytometry (reference value: 2.23%); assay type: functional
HEL [2] = experiment: Induction of apoptosis in human HEL cells assessed as viable cells at 1 uM after 72 hrs by FITC-annexin V/propidium iodide-double staining based flow cytometry (reference value: 93.77%); assay type: functional; conditions: read-out: Activity
HEL [3] = experiment: Induction of apoptosis in human HEL cells after 72 hrs by FITC-annexin V/propidium iodide-double staining based flow cytometry; assay type: functional, cell-based
[4] = target: Receptor-type tyrosine-protein kinase FLT3 (Homo sapiens) (UniProt P36888); conditions: at 100 nM
HEL [5] = experiment: Induction of cell cycle arrest in human HEL cells assessed as accumulation at G1 phase at 1 uM after 72 hrs by propidium iodide-staining based flow cytometry (reference value: 43.12%); assay type: functional
Outline: (§1)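 Subconfluent HEL cells were treated for 72 h at 0.33, 1.0, 3.0 or 9.0 μM, with untreated cells as control. Cultures were pulsed with 10 μM BrdU for 30 min at 37 °C before harvest, then PBS-washed, fixed in 70% ethanol and denatured in 2 M HCl. After neutralization, cells were stained with fluorescein anti-BrdU antibody and propidium iodide. DNA content was measured by flow cytometry with 488 nm excitation.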

HEL [6] = experiment: Induction of cell cycle arrest in human HEL cells assessed as accumulation at G1 phase at 9 uM after 72 hrs by propidium iodide-staining based flow cytometry (reference value: 43.12%); assay type: functional; outline: as §1
HEL [7] = experiment: Induction of cell cycle arrest in human HEL cells assessed as accumulation at G1 phase at 0.33 uM after 72 hrs by propidium iodide-staining based flow cytometry (reference value: 43.12%); assay type: functional; outline: as §1
HEL [8] = experiment: Induction of apoptosis in human HEL cells assessed as early apoptotic cells at 0.33 uM after 72 hrs by FITC-annexin V/propidium iodide-double staining based flow cytometry (reference value: 2.23%); assay type: functional
HEL [9] = experiment: Induction of cell cycle arrest in human HEL cells assessed as accumulation at G1 phase at 3 uM after 72 hrs by propidium iodide-staining based flow cytometry (reference value: 43.12%); assay type: functional; outline: as §1
HEL [10] = experiment: Induction of apoptosis in human HEL cells assessed as early apoptotic cells at 9 uM after 72 hrs by FITC-annexin V/propidium iodide-double staining based flow cytometry (reference value: 2.23%); assay type: functional
HEL [11] = experiment: Induction of apoptosis in human HEL cells assessed as necrotic cells at 3 uM after 72 hrs by FITC-annexin V/propidium iodide-double staining based flow cytometry (reference value: 2.40%); assay type: functional
HL-60 = experiment: Antiproliferative activity against human HL60 cells assessed as growth inhibition after 72 hrs by CCK-8 assay; assay type: functional; conditions: HL-60, 72 h
Outline: (§2)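 CCK-8 viability readout. Cells were cultured in RPMI 1640 with 10% FBS and 1% penicillin/streptomycin and seeded at 3000 (HEL), 5000 (MV4-11) or 3000 (HL60) cells/well. Increasing compound concentrations were applied for 72 h, then CCK-8 was added for a further 3 h and absorbance read at 450 nm. Inhibition = (1−A_sample/A_control)×100, normalized to DMSO controls. Value is the mean of three independent measurements, obtained by curve fitting.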

HEL [12] = experiment: Induction of apoptosis in human HEL cells assessed as necrotic cells at 9 uM after 72 hrs by FITC-annexin V/propidium iodide-double staining based flow cytometry (reference value: 2.40%); assay type: functional
MV4-11 = experiment: Antiproliferative activity against human MV4-11 cells assessed as growth inhibition after 72 hrs by CCK-8 assay; assay type: functional; conditions: MV4-11, 72 h; outline: as §2
HEL [13] = experiment: Induction of apoptosis in human HEL cells assessed as viable cells at 3 uM after 72 hrs by FITC-annexin V/propidium iodide-double staining based flow cytometry (reference value: 93.77%); assay type: functional; conditions: read-out: Activity
HEL [14] = experiment: Antiproliferative activity against human HEL cells assessed as growth inhibition after 72 hrs by CCK-8 assay; assay type: functional; outline: as §2
HEL [15] = experiment: Induction of cell cycle arrest in human HEL cells assessed as accumulation of cells at G1/S phase after 72 hrs by propidium iodide-staining based flow cytometry; assay type: functional; outline: as §1
HEL [16] = experiment: Induction of cell cycle arrest in human HEL cells assessed as accumulation at G2 phase at 3 uM after 72 hrs by propidium iodide-staining based flow cytometry (reference value: 15.10%); assay type: functional; outline: as §1
HEL [17] = experiment: Induction of apoptosis in human HEL cells assessed as late apoptotic cells at 3 uM after 72 hrs by FITC-annexin V/propidium iodide-double staining based flow cytometry (reference value: 1.63%); assay type: functional
HEL [18] = experiment: Induction of cell cycle arrest in human HEL cells assessed as accumulation at G2 phase at 1 uM after 72 hrs by propidium iodide-staining based flow cytometry (reference value: 15.10%); assay type: functional; outline: as §1
HEL [19] = experiment: Induction of apoptosis in human HEL cells assessed as late apoptotic cells at 9 uM after 72 hrs by FITC-annexin V/propidium iodide-double staining based flow cytometry (reference value: 1.63%); assay type: functional

Sequence of Receptor-type tyrosine-protein kinase FLT3 (Homo sapiens) (P36888 whole entry): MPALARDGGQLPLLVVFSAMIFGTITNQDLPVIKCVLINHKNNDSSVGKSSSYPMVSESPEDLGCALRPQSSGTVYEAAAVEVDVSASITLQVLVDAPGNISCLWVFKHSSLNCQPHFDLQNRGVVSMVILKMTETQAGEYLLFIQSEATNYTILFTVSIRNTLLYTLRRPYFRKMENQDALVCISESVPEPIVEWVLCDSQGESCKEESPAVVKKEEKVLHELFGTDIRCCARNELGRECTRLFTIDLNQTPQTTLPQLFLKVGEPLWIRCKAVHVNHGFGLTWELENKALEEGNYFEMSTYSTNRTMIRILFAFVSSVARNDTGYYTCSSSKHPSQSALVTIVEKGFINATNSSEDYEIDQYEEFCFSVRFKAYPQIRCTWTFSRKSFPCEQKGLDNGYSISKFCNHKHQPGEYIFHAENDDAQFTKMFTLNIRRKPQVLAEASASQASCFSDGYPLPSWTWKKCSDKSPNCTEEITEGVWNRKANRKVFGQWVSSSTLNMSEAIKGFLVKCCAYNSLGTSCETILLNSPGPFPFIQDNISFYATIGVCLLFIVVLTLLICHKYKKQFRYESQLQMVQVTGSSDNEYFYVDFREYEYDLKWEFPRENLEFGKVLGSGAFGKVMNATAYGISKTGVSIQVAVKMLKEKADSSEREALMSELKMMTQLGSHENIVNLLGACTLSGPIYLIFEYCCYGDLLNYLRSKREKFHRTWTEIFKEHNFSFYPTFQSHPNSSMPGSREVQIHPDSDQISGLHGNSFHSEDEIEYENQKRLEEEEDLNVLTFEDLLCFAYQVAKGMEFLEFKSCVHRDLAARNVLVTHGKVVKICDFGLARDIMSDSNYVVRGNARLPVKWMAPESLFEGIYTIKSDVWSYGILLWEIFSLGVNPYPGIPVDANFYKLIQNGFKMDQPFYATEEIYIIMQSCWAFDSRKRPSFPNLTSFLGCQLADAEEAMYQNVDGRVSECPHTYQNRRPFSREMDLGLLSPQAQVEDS

What does the source list for `CC(=O)c1ccc(NC(=O)N2CCN(c3ccnc(Nc4ccc(N5CCOCC5)cc4)n3)CC2)cc1`?
Activity (HEL [1]): 16.97%; viability at 1 µM (HEL [2]): 47.9%; Activity (HEL [3]): Dose-dependent effect; inhibition [4]: 80.7%; Activity (HEL [5]): 61.44%; Activity (HEL [6]): 78.05%; Activity (HEL [7]): 54.07%; Activity (HEL [8]): 4.07%; Activity (HEL [9]): 71.85%; Activity (HEL [10]): 35.53%; Activity (HEL [11]): 7%; GI50 (HL-60): 16.5 µM; Activity (HEL [12]): 9.77%; GI50 (MV4-11): 11 µM; viability at 3 µM (HEL [13]): 22.6%; GI50 (HEL [14]): 4.3 µM; Activity (HEL [15]): Dose-dependent effect; Activity (HEL [16]): 5.91%; Activity (HEL [17]): 33.6%; Activity (HEL [18]): 6.97%; Activity (HEL [19]): 30.4%
